PAFAH2 inh: inhibitors of human PAFAH2 | Q99487 | inhibition, % at 3.39 µM | AID 492956 | hit rate 0.99% among 340,000 | recombinant PAFAH2, FP-rhodamine activity probe, fluorescence polarization;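 active means inhibition above the mean over all tested compounds plus 3 SD, cut at about 30% in these data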;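 further: inhibitors block probe labeling of enzyme so polarization drops; 0% = enzyme with DMSO and 100% = wells lacking PAFAH2 protein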
ABHD4 inh: inhibitors of mouse ABHD4 | Q8VD66 | purified mABHD4, FP-Rh probe fluorescence polarization | inhibition, % at 8.92 µM | hit rate 0.54% among 370,000 | AID 720543;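 active means inhibition exceeding the mean over every tested compound plus 3 SD, cut at about 30% in these data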;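 further: 0% = plate median of compound wells and 100% = S159A mutant with DMSO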
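Test system: mABHD4 protein | Buffer or medium: HEPES pH 7.0 buffer, 150 mM NaCl, 0.01% Pluronic F-127 | Probe or stimulus: FP-Rh fluorescent activity-based probe, added after compound pre-incubation | Timing: Pre-incubation 45 min, probe exposure 60 min, at 25 °C | Technique: Fluorescence polarization, excitation 525 nm, emission 598 nm, BODIPY TMR filters | Repeats: Single well per compound (singlicate)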
HTRA1 inhibitor: inhibitors of human serine peptidase HTRA1 | hit rate 0.5% among 340,000 | AID 504803 | recombinant HTRA1, FP-rhodamine activity-based probe, fluorescence polarization | inhibition, % at 5.96 µM; in the data active means inhibition above about 36%;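 further: 0% = enzyme with DMSO and 100% = wells lacking enzyme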
Target sequence (Q92743 whole entry, looked up): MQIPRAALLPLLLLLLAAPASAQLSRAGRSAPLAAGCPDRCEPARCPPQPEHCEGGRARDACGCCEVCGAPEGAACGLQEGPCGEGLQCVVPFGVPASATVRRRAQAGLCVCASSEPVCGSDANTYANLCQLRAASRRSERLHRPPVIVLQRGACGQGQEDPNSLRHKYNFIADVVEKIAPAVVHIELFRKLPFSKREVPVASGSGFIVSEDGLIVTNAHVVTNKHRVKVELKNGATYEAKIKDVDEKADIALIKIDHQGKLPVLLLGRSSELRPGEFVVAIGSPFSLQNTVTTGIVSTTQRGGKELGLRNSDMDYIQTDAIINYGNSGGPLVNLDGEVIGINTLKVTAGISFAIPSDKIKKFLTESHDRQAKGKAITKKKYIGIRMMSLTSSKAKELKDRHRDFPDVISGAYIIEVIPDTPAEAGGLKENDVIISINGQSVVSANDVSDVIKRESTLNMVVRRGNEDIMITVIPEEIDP
PAFAH1B3 FP inh: inhibitors of human PAFAH1B3 | Q15102 | recombinant PAFAH1B3, FP-rhodamine probe, fluorescence polarization | inhibition, % at 3.39 µM | hit rate 0.28% among 340,000;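 active means inhibition above the screen-wide average of all tested compounds plus 3 SD, cut at about 25% in these data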;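 further: 0% = enzyme with DMSO only and 100% = wells lacking PAFAH1B3 protein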
PAFAH1B2 inh: PAFAH1B2 (human) inhibition; P68402; recombinant PAFAH1B2, FP-rhodamine activity probe, fluorescence polarization; hit rate 1.2% among 340,000; inhibition, % at 3.39 µM;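 active means inhibition above the mean of all tested compounds plus 3 SD, cut at about 24% in these data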;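 further: 0% = enzyme with DMSO and 100% = wells lacking PAFAH1B2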
pPAFAH inh: inhibitors of human plasma PAF acetylhydrolase (pPAFAH); Q13093; recombinant pPAFAH, FP-rhodamine probe fluorescence polarization; inhibition, % at 3.39 µM; hit rate 1.5% among 330,000;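 active means inhibition above the mean inhibition across the screen plus 3 SD, cut at about 25% in these data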;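 further: inhibitors block binding of the rhodamine activity-based probe so polarization drops; 0% = enzyme with DMSO and 100% = wells lacking pPAFAH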
PAFAH2 FP conf: PAFAH2 (human) inhibition, confirmed | shares compounds with PAFAH2 inh | recombinant PAFAH2, FP-rhodamine activity probe, fluorescence polarization | inhibition, % at 3.39 µM | hit rate 65% among 2,300 | AID 493030;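 active means mean inhibition over three repeats above a set limit taken from the earlier primary screen, cut at about 30% in these data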;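 further: inhibitor blocks binding of rhodamine activity probe so polarization falls; 0% = enzyme with DMSO and 100% = wells lacking PAFAH2 protein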
Active calls of the source: *; · = no result shown. Most compounds without a hit are left out; they make up all but 2.8% or so of the library.

SMILES	PAFAH2 inh	ABHD4 inh	HTRA1 inhibitor	PAFAH1B3 FP inh	PAFAH1B2 inh	pPAFAH inh	PAFAH2 FP conf
COc1ccc(S[C@]2(C(=O)N3CCCC3)CC(=O)N(c3ccc4c(ccn4C)c3)[C@@H]2c2ccc(OC)cc2)cc1	·	10	·	·	·	·	·
COc1cc(/C=C/C(=O)OCC(=O)Nc2ccc3c(c2)OCCO3)ccc1O	75*	5	10	0	3	10	80*
N#Cc1cccc(CNCC(=O)N2CCC3(CC2)OCCO3)c1	·	5	·	·	·	·	·
O=C(COC(=O)c1ccc[nH]c1=O)NCCC1=CCCCC1	1	-7	4	7	8	0	·
O[C@H](COc1ccc(C(F)(F)F)cc1)CN1CCC(C(O)(c2ccccc2)c2ccccc2)CC1	·	11	·	·	·	·	·
COc1ccc(C(=O)OCC(=O)NCCCc2ccccc2)cc1[N+](=O)[O-]	30*	-6	2	4	13	6	12
COC(=O)CNC(=O)COC(=O)c1ccc(OC)c([N+](=O)[O-])c1	-6	3	0	10	3	-2	·
Cc1cc(C(=O)c2ccccc2)cc(C)c1O	-11	-3	35	2	2	·	·
CC(=O)c1cccc(NC(=O)COC(=O)c2ccccc2C)c1	63*	-1	0	-4	5	5	62*
NS(=O)(=O)c1cccc(NC(=O)c2ccccc2NS(=O)(=O)c2ccc(F)cc2)c1	42*	4	-16	-1	5	9	47*
Cc1ccc(C(=O)OCC(=O)NC2CCCCC2)o1	68*	2	2	5	4	8	46*
O=S1(=O)c2c(NCc3ccco3)cccc2Oc2ccccc2CN1Cc1cn(Cc2ccc(Cl)cc2)nn1	·	-10	·	·	·	·	·
Nc1nnc(CC(=O)N/N=C/c2ccc([N+](=O)[O-])cc2)s1	6	3	13	9	6	10	·
C[C@H]1[C@@H](OC(=O)NCc2cccs2)CC[C@@]23CCCN2C(=O)CCC[C@@H]13	·	2	·	·	·	·	·
Clc1cccc(C2Nc3cccc4cccc(c34)N2)c1	-1	13	9	17	2	14	·
Cc1ccc(S(=O)(=O)N(CC(=O)Nc2ccccc2C(=O)O)c2cccc(Cl)c2C)cc1	32*	-12	-35	-10	10	-5	29
Cc1ccc(NC(=O)COC(=O)/C=C/c2cccs2)cc1	80*	3	2	-4	-3	6	73*
CCCCNC(=O)c1ccc2c(SCC(=O)O)c3c(nc2c1)CCCC3	0	-9	0	10	3	6	·
C/C(=N\NC(=O)c1cc(-c2ccccc2)nc2ccccc12)c1ccc(Cl)cc1	·	-24	·	·	·	·	·
COC[C@@H]1CCCN1c1cccc2c1S(=O)(=O)N(C1CC1)CCCO2	·	9	·	·	·	·	·
NC(=O)Nc1ccc(C(=O)OCC(=O)c2c[nH]c3ccccc23)cc1	36*	-8	-15	11	1	7	30
COc1cc(NC(=O)Cc2cccc3ccccc23)c(C(=O)O)cc1OC	60*	5	1	16	7	8	40*
N#Cc1cccc(NC(=O)COC(=O)c2ccccc2Sc2ccccc2C#N)c1	45*	-14	-12	-2	-6	-8	39*
CN=C1S/C(=C/c2cc(C)n(-c3ccc(Cl)cc3F)c2C)C(=O)N1C	·	-4	·	·	·	·	·
CNS(=O)(=O)c1cccc(C(=O)OCC(=O)NC2CCCC(C)C2C)c1 (stereo unspecified)	63*	-7	-1	1	16	4	49*
SMILES	PAFAH2 inh	ABHD4 inh	HTRA1 inhibitor	PAFAH1B3 FP inh	PAFAH1B2 inh	pPAFAH inh	PAFAH2 FP conf
O=C(NCc1ccc(C(=O)N2CCOCC2)cc1)c1cccc(Br)c1	·	6	·	·	·	·	·
COC(=O)C[C@H]1CC[C@H]2[C@@H](COc3ccc(NC(=O)Nc4ccccc4)cc3C(=O)N2C)O1	·	0	·	·	·	·	·
O=C1CC(c2ccccc2)CN1C(=O)c1cncc(Br)c1 (stereo unspecified)	64*	8	6	-2	0	3	61*
O=C(COC(=O)c1cccs1)NCC1CCCO1 (stereo unspecified)	35*	5	1	0	3	5	16
O=C(CCS(=O)(=O)c1ccc(Cl)cc1)N1CCN(S(=O)(=O)c2cccs2)CC1	51*	2	7	18	10	5	40*
CC(=O)Nc1ccc(C(=O)OCC(=O)NCc2cccs2)cc1	72*	-5	-1	1	-6	1	38*
C[C@H](CO)N1C[C@H](C)[C@@H](CN(C)S(C)(=O)=O)Oc2c(NC(=O)Nc3ccc(C(F)(F)F)cc3)cccc2C1=O	6	-10	-13	3	3	9	·
CC(=O)OCCN1C(=O)c2ccc(-c3nc4ccccc4c(=O)o3)cc2C1=O	53*	-2	-3	-1	2	2	46*
COc1cccc(/C=C/C(=O)OCC(=O)NCC2CCCCC2)c1OC	80*	1	4	4	0	8	79*
O=c1oc(-c2cccs2)nc2c1cnn2-c1ccccc1	66*	-5	22	0	3	18	54*
CCOC(=O)N1CCN(C(=O)C[C@@H]2C(=O)N(Cc3ccc(OC)cc3)/C3=C/CCCCC[C@@]32C(=O)OCC)CC1	·	5	·	·	·	·	·
O=C(O)c1cccc(N/N=C/c2ccc(OC(F)(F)F)cc2)c1	8	9	4	2	5	5	·
COc1cc(OC)c2c(=O)c3c(C(=O)O)c(O)ccc3oc2c1	·	10	·	·	·	·	·
CCN1CCCCC(NC(=O)c2ccc(F)cc2)C1=O (stereo unspecified)	·	2	·	·	·	·	·
O=C1/C(=C/c2ccccn2)SC(=S)N1NS(=O)(=O)c1ccccc1	4	0	-6	10	7	3	·
CCn1c(=O)n(CC(=O)N2CCN(c3ccc(F)cc3)CC2)c(=O)c2ccccc21	·	5	·	·	·	·	·
COc1cc(C)c2c(c1C=O)Oc1c(c(C)c(O)c3c1C(O)OC3=O)OC2=O (stereo unspecified)	49*	26	8	3	1	7	25
CCOC(=O)c1sc(N2C(=O)C(O)=C(C(=O)c3ccco3)C2c2cccc([N+](=O)[O-])c2)nc1C (stereo unspecified)	42*	-68	-47	6	-2	12	30*
COc1ccc(-n2c(SCC(=O)Nc3ccc4c(c3)OCO4)nc3sc4c(c3c2=O)CCCC4)cc1	·	3	·	·	·	·	·
Nc1nccnc1C(=O)OCC(=O)NC1CCCc2ccccc21 (stereo unspecified)	2	4	5	9	0	7	·
COC(=O)[C@]12C[C@H](CC(=O)N3CCC(c4ccccc4)CC3)C(=O)N(Cc3ccco3)C1=C[C@H](C(C)C)O[C@@H]2C1CC1	·	-4	·	·	·	·	·
